Screening results from PubChem BioAssay.
CHO parental Ca: counter-screen: ATP calcium response change in parental CHO cells. parental CHO-K1, ATP-induced calcium, Fluo-8 fluorescence. inhibition, % at 5.6 µM. 330,000 compounds, 0.63% hits;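 active means inhibition above that plate's mean sample inhibition plus 3 SD, cut at about 26% in these data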;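 further: 0% = ATP-challenged DMSO wells and 100% = DMSO wells without ATP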
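Test system: untransfected parental CHO cell line. Compound: one dose, 5.6 µM nominal. Detection: intracellular calcium via Fluo-8 no-wash fluorescent dye. Measure: % inhibition. Benchmarks: ATP-challenged DMSO wells low, unchallenged DMSO wells high.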
TAAR1 ag: agonists of human TAAR1; 360,000 compounds, 0.99% hits; Q96RJ0; activation, % at 3 µM; CHO RD-HGA16 TAAR1, Fluo-8 calcium fluorescence; vehicle wells 0%, saturating PEA agonist 100%; AID 624467;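 active means activation above the mean activation of all test compounds in the run plus 3 SD, cut at about 38% in these data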
Target sequence (Q96RJ0 whole entry, looked up): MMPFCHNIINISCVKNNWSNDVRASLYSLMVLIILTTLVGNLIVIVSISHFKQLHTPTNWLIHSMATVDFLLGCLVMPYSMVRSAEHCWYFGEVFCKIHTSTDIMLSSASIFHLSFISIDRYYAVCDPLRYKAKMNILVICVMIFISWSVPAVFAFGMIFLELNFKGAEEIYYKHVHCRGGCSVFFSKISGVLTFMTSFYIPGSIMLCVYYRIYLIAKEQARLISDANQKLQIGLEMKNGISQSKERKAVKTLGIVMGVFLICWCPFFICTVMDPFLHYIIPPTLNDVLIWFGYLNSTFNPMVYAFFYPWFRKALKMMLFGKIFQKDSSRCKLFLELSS
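System: CHO-derived RD-HGA16 cells with stable Gα16 and human TAAR1 / Times: 17-24 h plating, Fluo-8 75 min 37 °C, 30 min RT / Technique: calcium-sensitive Fluo-8 signal, excitation 470-495, emission 515-575 nm / Measure: % activation relative to PEA EC100 response / Benchmarks: DMSO and PEA EC100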
GPR7 antag: antagonists of human GPR7 (neuropeptides B/W receptor 1); GPR7-expressing cells, fluorescence antagonist assay; inhibition, % at 4.4 µM; 290,000 compounds, 1.1% hits; AID 1861; in the data active means inhibition above about 16%, passing the limit was not always enough;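 further: cells stimulated with the agonist NPW; 0% = agonist with vehicle and 100% = vehicle without agonist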
Target sequence (P48145 whole entry, looked up): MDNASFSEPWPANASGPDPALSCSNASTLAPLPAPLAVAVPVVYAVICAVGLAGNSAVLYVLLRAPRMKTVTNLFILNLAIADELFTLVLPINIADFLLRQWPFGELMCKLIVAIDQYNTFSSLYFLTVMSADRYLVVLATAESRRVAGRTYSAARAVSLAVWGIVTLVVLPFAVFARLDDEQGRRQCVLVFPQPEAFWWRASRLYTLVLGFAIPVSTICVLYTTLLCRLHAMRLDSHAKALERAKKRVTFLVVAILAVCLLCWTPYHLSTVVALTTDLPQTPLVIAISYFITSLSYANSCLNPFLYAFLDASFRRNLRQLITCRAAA
OX1R antag-1: OX1R (human) antagonism; OX1R-expressing cells, FRET antagonist read-out; AID 485270; inhibition, % at 6.6 µM; O43613; 330,000 compounds, 1.8% hits; in the data active means inhibition mostly above about 38%, no sharp cut-off; inactive means mostly below about 40%;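 further: 0% = agonist challenge alone and 100% = reference antagonist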
TAAR1 antag: human TAAR1 antagonism | Q96RJ0 | CHO RD-HGA16 TAAR1, Fluo-8 calcium fluorescence, antagonist | inhibition, % at 3 µM | 360,000 compounds, 1.5% hits;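 active means inhibition above a per-plate cutoff, the mean inhibition of test compounds on that plate plus 3 SD, cut at about 49% in these data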;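 further: 0% = DMSO plus EC80 beta-PEA response and 100% = DMSO alone without agonist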
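Test system: RD-HGA16 CHO cells with stable hTAAR1 and Gα16 / Probe or stimulus: EC80 β-phenethylamine stimulus / Times: seeding 17-24 h prior, 75-min 37 °C, 30-min RT dye loading / Detection: Fluo-8 calcium-sensitive fluorescence / Read-out basis: % inhibition scaled between DMSO and EC80 PEA controls / Repeats: singlicate, one well per test compound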
OX1R antag-2: human HCRTR1 antagonism | O43613 | CHO/OX1R cells, Fluo-8 calcium fluorescence, orexin A | inhibition, % at 5 µM | 330,000 compounds, 0.43% hits | AID 434989;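 active means inhibition above its plate's threshold, mean inhibition of all tested compounds on the plate plus 3 SD, cut at about 37% in these data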;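 further: 0% = orexin A challenge wells and 100% = SB-334867-A antagonist wells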
Numbers without * were called inactive; · = no result given. Sampled rows, rich in hits. Any-hit rate of the full collection: about 4.5%.

SMILES | CHO parental Ca | TAAR1 ag | GPR7 antag | OX1R antag-1 | TAAR1 antag | OX1R antag-2
NC1CCc2cc(O)c(O)cc2C1 (configuration not stated) | 0 | 39* | · | 23 | -28 | 3
CCN(CC)C(=O)c1ccc(NC(=O)c2ccc(-n3cncn3)c([N+](=O)[O-])c2)cc1 | -5 | 0 | · | 64* | -11 | -15
Cc1nc2ccccc2c(=O)n1-c1c(Cl)cccc1Cl | · | -2 | · | · | -19 | ·
Cc1cccc(N2C(=O)NC(=O)/C(=C\c3cccn3-c3ccc(Cl)cc3)C2=O)c1 | -8 | 56* | -4 | 9 | 37 | -16
Cc1c(N=Nc2c(O)[nH]c(=O)[nH]c2=O)c(=O)n(-c2ccccc2)n1C | -10 | -1 | -2 | 35 | 7 | 4
CCCCCC1(C(C)C)C(=O)NC(=S)NC1=O | · | 6 | · | · | -16 | ·
CCN1/C(=C/C=C/C2=[N+](CC)c3ccccc3C2(C)C)C(C)(C)c2ccccc21 | · | 263* | · | · | 106* | ·
NNc1n[nH]c(=S)n1N | 5 | -1 | -5 | 61* | -28 | 5
CC1(C)C[C@H]2C=C(C=O)[C@]3(C=O)C[C@]3(C)[C@H]2C1 | 69* | 1 | 4 | 6 | -7 | 40*
Cc1ccccc1-[n+]1c(-c2ccccc2)cc(-c2ccccc2)cc1-c1ccccc1 | 54* | 9 | · | 45 | 38 | 15
COc1ccc(-n2nnnc2C(c2cc3ccccc3o2)N2CCC(n3c(=O)[nH]c4ccccc43)CC2)cc1 (configuration not stated) | · | 9 | · | · | 51* | ·
CN1/C(=C\C=Nc2ccccc2)C(C)(C)c2ccccc21 | 27 | 14 | -10 | 17 | 1 | 18
O=C(Nc1ccc(Cl)c(Cl)c1)c1ccco1 | -10 | 7 | 1 | 9 | 0 | -15
COc1ccc(C(c2nnnn2-c2ccc3c(c2)OCCO3)N2CCC3(CC2)C(=O)NCN3c2ccccc2)cc1 (configuration not stated) | · | 1 | · | · | 19 | ·
CCCCn1c(=O)c(C(=O)Nc2ccccc2S(N)(=O)=O)c(O)c2ccccc21 | -21 | 4 | -7 | 35* | -13 | -11
C[n+]1c2ccccc2nc2ccc(NCCO)cc21 | -5 | 2 | 1 | 86* | -4 | -17
COc1ccc(C(=O)N2CCOCC2)cc1S(=O)(=O)N1CCC(C)CC1 | -1 | 12 | -10 | 13 | -6 | -13
COc1ccc(NP(=O)(Nc2ccc(OC)cc2)Oc2ccccc2)cc1 | -8 | 5 | 7 | 9 | 28 | -18
[O-]c1ccccc1-[n+]1c(-c2ccccc2)cc(-c2ccccc2)cc1-c1ccccc1 | 48* | 3 | · | 16 | 29 | 45
O=[N+]([O-])c1ccc(N(CCO)CCO)c2c1no[n+]2[O-] | · | 6 | · | · | -1 | ·
O=[N+]([O-])c1ccc(N2CCCC2)c(F)c1Br | 5 | 2 | 8 | 26 | 21 | -8
O=c1cccc2n1CC1CC2CN(C(c2cccc(F)c2)c2sc3ncnn3c2O)C1 (configuration not stated) | -2 | 1 | -20 | 8 | -3 | -2
O=C(NCCN1CCC2(CC1)C(=O)NCN2c1cccc(F)c1)c1ccc2ccccc2c1 | · | 83* | · | · | 106* | ·
N/C(=N/[N+](=O)[O-])N1CCN(C(=O)Oc2ccc([N+](=O)[O-])cc2)CC1 | -1 | 3 | -8 | 5 | -11 | -19
CN1C2CCC1CC(OC(c1ccccc1)c1ccc(Cl)cc1)C2 (configuration not stated) | · | 24 | · | · | 30 | ·
SMILES | CHO parental Ca | TAAR1 ag | GPR7 antag | OX1R antag-1 | TAAR1 antag | OX1R antag-2
COc1cc2c(cc1OC)CN(c1ccc([N+](=O)[O-])c(C(F)(F)F)c1)CC2 | 30 | 4 | 5 | 48* | 36 | -7
CCCCn1c(=O)c(C(=O)Nc2ncccc2C)c(O)c2ccccc21 | -11 | 55* | -16 | -1 | 7 | -19
CCNCCNc1ccc([N+](=O)[O-])c2cccnc12 | -15 | 1 | -4 | 42* | -20 | -16
Cc1cccc(OP(N)(=O)Oc2cccc(C)c2)c1 | 12 | 5 | -10 | 2 | 6 | 1
COCCn1c(O)c(/C=N/NC(=O)CSC(=S)N2CCCC2)c(=O)[nH]c1=S | -7 | 6 | · | 6 | -11 | -3
COc1cccc(CNCCc2ccc3c(c2)OCO3)c1OC | -13 | 8 | -17 | -1 | 8 | -28
Cc1ccccc1NP(=O)(Oc1ccccc1F)Oc1ccccc1F | -11 | 11 | 2 | 21 | 46 | -10
Cc1ccc(C(=O)N[C@@H](C)CN2C3=NC[C@H](Cc4ccccc4)N3C[C@H]2Cc2ccc(O)cc2)cc1Br | 42* | · | · | 16 | · | 47*
CCOC(=O)c1cnc(SCc2ccc(Cl)c(Cl)c2)nc1N1CC1 | · | 3 | · | · | 3 | ·
CC(C)OP(=O)(Oc1ccc(C(O)C(Cl)(Cl)Cl)cc1)OC(C)C (configuration not stated) | -13 | 5 | 6 | 59* | -11 | 0
c1ccc2[nH]c(CCNC3CCCCC3)nc2c1 | -18 | 8 | -10 | 11 | -6 | -27
Cc1ccc(C(=O)N[C@@H](C)CN2C3=NC[C@@H](Cc4ccccc4)N3C[C@H]2Cc2ccc(O)cc2)cc1Br | -11 | 2 | 17 | 6 | 2 | -3
O=C(O)CC1OCC=C2CN3CCC45C6=CC(=O)C(=O)C([N+](=O)[O-])=C6NC4C1C2CC35 (configuration not stated) | 6 | · | -8 | 38* | · | -17
CCN(CC)S(=O)(=O)c1ccc(C)c(NCC(=O)Nc2ccc(C#N)c(Cl)c2)c1 | 56* | 14 | 4 | 17 | 26 | 33
CC1CCN(S(=O)(=O)c2ccc(NN=C(C#N)C#N)cc2)CC1 | 17 | · | -5 | 101* | · | 25
CCCOP(=O)(OCCC)C(NC(=O)c1ccccc1)=C(Cl)Cl | -3 | 0 | -3 | 33 | 6 | -11
CC1CCC(C(C)C)C(OC(=O)Cn2c(COc3ccccc3)[n+](C)c3ccccc32)C1 (configuration not stated) | 50* | 3 | 58* | 16 | -18 | 36*
CC(=O)C1(c2ccccc2)CCNCC1 | -11 | 3 | 14* | 10 | -16 | -11
O=C1c2cccc3cccc(c23)C(=O)N1/N=C/c1c(O)n(-c2ccccc2)c(=O)[nH]c1=O | -7 | 0 | -15 | 61* | -6 | -8
O=c1[nH]c2ccccc2n1C1CCN(C(c2cc3ccccc3o2)c2nnnn2-c2ccc3c(c2)OCCO3)CC1 (configuration not stated) | · | 16 | · | · | 66* | ·
